The values that follow come from ChEMBL document CHEMBL3232818, “Imidazole-derived 2-[N-carbamoylmethyl-alkylamino]acetic acids, substrate-dependent modulators of insulin-degrading enzyme in amyloid-β hydrolysis” (Eur J Med Chem, 2014).

In brackets after ≈: the same amount, converted by molar mass. Activity calls are given as the source filed them. The calls are words filed in the database; no cut-off is given here. Where only a bound is given, the exact number is not on record here.

Data set [1] concerns the target Insulin-degrading enzyme (Homo sapiens) (UniProt P14735). Nature of the data set: Competitive inhibition of human recombinant IDE-mediated amyloid beta (16 to 23) hydrolysis using ATTO 655-Cys-Lys-Leu-Val-Phe-Phe-Ala-Glu-Asp-Trp as substrate. A digest of the protocol:
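Human recombinant IDE (1.87 ng/μL) preincubated 10 min at 37 °C with compound in 50 mM Hepes, 100 mM NaCl, pH 7.4. Reaction started with quenched ATTO 655-labelled peptide substrate (5 μM final), 1% DMSO final. Fluorescence read after 30 min (ex 635, em 750 nm). 8-point dose-response curves, average of at least three independent measurements. EDTA reference (2 mM).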

The target is the same in data set [2]. The data set is described as follows: Reversible inhibition of human recombinant IDE-mediated amyloid beta (16 to 23) hydrolysis using ATTO 655-Cys-Lys-Leu-Val-Phe-Phe-Ala-Glu-Asp-Trp as substrate at 20 uM preincubated for 20 mins measured measured after 100 fold dilution by spectrophotometer analysis.
For data set [3] the target is unchanged. The data set is described as follows: (§1) Inhibition of human recombinant IDE-mediated amyloid beta (16 to 23) hydrolysis using ATTO 655-Cys-Lys-Leu-Val-Phe-Phe-Ala-Glu-Asp-Trp as substrate preincubated for 10 mins measured after 30 mins by spectrophotometer analysis.
The next data set deals with T1, Insulin-degrading enzyme (Homo sapiens, UniProt P14735).
T1 sequence (P14735 whole entry): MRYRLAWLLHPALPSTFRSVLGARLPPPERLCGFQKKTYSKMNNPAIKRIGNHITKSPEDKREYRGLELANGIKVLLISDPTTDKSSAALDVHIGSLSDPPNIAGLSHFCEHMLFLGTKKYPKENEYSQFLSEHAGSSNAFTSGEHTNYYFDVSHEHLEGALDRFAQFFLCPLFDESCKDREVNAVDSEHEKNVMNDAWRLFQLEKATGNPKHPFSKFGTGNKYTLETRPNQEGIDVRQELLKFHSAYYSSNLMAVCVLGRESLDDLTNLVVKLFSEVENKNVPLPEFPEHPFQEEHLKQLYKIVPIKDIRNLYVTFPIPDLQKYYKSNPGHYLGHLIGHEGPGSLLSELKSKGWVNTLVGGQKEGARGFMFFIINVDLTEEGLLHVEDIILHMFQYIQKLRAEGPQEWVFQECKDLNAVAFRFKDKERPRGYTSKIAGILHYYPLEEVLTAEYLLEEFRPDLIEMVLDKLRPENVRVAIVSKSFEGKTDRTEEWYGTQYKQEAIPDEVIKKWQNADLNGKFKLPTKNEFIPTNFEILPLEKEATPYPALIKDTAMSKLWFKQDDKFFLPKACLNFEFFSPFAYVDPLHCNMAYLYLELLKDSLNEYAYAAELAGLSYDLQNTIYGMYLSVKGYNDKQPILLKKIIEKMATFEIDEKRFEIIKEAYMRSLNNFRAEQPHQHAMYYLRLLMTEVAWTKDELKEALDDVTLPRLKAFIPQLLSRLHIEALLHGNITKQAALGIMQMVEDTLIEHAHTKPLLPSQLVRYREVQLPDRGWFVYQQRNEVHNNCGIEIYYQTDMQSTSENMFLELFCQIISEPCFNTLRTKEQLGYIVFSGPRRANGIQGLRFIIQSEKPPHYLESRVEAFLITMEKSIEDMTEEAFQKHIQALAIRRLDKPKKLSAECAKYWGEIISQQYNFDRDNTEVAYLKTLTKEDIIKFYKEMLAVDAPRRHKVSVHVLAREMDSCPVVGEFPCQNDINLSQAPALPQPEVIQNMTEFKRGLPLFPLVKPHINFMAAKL
Described as §1.

Data set [4] in a line: Solubility of the compound in PBS at pH 7.4. In kind it is physicochemical.
The nature of data set [5]: Half life in mouse plasma at 10 uM by LC-MS/MS analysis. In kind it is ADME, cell-free.
In the next data set the target is T2, Interstitial collagenase (Homo sapiens, UniProt P03956).
T2 sequence (P03956 whole entry): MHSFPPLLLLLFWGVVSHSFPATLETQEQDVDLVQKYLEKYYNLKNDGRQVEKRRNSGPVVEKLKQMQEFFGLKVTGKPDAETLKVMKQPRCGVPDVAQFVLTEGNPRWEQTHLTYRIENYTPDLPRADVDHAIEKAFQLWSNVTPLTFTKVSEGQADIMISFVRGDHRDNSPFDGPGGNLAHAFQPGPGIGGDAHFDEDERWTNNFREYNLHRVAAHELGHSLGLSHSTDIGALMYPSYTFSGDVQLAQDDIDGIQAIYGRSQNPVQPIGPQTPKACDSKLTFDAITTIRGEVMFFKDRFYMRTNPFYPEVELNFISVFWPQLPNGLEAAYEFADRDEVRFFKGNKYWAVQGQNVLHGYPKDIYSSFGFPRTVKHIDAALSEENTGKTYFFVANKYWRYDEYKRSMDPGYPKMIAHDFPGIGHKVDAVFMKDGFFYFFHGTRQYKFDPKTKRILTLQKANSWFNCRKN
The data set is described as follows: Inhibition of human recombinant MMP1-mediated amyloid beta hydrolysis using DNP-Pro-Cha-Gly- Cys(Me)-His-Ala- Lys(n-Me-Abz)-NH2 as substrate after 40 mins by fluorimetry assay.

A short description of data set [6]: Half life in human liver microsomes at 1 uM by LC-MS/MS analysis. In kind it is ADME.
The nature of data set [7]: PBS-octanol partition coefficient, log D of the compound. In kind it is physicochemical.
In data set [8] the target is Angiotensin-converting enzyme (Homo sapiens, UniProt P12821). The data set is described as follows: Inhibition of human ACE-mediated amyloid beta hydrolysis.
Sequence of Angiotensin-converting enzyme (P12821 whole entry, the tested form may be a part): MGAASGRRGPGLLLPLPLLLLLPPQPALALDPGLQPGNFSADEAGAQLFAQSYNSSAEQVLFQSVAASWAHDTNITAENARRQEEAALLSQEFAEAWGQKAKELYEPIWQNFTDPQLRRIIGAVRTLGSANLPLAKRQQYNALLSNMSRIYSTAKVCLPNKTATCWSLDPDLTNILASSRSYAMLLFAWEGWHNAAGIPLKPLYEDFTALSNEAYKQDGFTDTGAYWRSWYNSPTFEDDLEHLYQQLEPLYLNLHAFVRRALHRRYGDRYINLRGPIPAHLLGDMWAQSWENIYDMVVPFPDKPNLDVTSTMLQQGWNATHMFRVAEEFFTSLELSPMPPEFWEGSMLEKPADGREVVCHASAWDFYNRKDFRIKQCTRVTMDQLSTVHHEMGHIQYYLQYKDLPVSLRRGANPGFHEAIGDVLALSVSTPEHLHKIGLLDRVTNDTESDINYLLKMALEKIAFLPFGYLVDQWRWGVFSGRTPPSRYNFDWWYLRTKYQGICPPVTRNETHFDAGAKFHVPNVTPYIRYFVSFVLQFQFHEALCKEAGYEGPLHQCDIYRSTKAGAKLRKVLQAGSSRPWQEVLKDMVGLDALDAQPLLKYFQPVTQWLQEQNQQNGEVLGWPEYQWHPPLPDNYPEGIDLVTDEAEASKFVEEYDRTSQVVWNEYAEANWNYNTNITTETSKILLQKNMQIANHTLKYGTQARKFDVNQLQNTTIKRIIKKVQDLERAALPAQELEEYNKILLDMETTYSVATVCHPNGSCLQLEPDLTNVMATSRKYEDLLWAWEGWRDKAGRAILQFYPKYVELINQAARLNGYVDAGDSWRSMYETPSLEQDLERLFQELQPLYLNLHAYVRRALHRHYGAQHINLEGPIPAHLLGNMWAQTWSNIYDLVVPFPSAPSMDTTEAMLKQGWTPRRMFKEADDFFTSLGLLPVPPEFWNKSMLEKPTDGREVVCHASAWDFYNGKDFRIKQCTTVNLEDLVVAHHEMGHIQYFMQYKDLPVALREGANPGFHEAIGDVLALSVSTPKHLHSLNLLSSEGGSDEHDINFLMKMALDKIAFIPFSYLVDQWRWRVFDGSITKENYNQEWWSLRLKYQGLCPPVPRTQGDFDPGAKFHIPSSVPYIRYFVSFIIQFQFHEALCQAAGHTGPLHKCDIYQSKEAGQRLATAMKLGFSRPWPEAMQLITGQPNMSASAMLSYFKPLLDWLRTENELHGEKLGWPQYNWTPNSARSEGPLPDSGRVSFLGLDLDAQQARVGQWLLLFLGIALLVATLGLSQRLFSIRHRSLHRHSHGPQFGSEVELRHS
Data set [9] deals with Disintegrin and metalloproteinase domain-containing protein 17 (Homo sapiens, UniProt P78536). Nature of the data set: Inhibition of human recombinant TACE-mediated amyloid beta hydrolysis after 5 mins by fluorimetry assay.
Sequence of Disintegrin and metalloproteinase domain-containing protein 17 (P78536 whole entry, the tested form may be a part): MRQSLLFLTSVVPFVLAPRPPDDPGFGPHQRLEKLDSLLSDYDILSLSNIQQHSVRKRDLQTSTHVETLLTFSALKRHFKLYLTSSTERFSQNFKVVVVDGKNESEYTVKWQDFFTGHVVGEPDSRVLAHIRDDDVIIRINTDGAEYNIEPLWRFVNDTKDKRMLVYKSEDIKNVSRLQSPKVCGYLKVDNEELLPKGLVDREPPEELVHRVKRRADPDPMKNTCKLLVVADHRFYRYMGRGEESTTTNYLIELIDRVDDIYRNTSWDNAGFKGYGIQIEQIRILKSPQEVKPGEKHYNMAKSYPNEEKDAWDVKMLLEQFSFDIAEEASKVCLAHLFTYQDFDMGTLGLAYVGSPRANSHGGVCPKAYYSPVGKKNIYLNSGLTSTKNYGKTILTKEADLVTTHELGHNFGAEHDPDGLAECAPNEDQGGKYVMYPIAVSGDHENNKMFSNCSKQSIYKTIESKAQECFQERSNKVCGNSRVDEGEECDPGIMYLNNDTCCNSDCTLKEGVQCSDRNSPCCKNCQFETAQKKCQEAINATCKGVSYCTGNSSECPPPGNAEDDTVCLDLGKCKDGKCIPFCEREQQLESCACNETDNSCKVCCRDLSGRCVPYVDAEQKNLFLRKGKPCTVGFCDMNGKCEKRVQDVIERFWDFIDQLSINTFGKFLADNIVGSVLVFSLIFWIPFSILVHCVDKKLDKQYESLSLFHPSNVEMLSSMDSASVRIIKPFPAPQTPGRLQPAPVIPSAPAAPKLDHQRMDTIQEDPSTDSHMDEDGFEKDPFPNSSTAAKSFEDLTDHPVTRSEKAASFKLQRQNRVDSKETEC
The next data set addresses Neprilysin (Homo sapiens, UniProt P08473). Nature of the data set: Inhibition of human NEP-mediated amyloid beta hydrolysis.
The target in data set [10] is Angiotensin-converting enzyme 2 (Homo sapiens, UniProt Q9BYF1). Nature of the data set: Inhibition of human recombinant ACE2-mediated amyloid beta hydrolysis using Mca-Tyr-Val-Ala-Asp-Pro-Ala-Lys-(DNP)-OH as substrate after 20 mins by fluorimetry assay.
Sequence of Angiotensin-converting enzyme 2 (Q9BYF1 whole entry): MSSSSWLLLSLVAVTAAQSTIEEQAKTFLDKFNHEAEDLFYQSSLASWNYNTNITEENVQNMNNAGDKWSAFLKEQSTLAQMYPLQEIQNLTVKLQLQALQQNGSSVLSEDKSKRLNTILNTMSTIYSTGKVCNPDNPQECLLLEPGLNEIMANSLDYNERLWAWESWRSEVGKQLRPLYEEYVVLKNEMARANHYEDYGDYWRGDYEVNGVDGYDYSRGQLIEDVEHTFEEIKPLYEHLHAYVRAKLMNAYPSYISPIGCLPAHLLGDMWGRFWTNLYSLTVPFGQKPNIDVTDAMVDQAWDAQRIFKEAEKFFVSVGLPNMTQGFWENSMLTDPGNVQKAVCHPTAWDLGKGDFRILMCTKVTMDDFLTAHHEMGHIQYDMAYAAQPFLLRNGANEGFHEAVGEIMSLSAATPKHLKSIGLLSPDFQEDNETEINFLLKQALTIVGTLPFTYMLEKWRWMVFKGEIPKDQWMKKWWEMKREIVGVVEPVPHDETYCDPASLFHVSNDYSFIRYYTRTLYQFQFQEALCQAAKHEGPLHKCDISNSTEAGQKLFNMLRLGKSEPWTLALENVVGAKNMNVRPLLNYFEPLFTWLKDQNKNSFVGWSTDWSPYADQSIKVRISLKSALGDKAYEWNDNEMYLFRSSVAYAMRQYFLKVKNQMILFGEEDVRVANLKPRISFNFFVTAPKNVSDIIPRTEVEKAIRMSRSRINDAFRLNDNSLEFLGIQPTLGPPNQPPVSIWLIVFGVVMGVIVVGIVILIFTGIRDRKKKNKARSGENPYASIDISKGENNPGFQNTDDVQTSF
Data set [11] is described as follows: Half life in IHH cell culture medium at 10 uM by LC-MS/MS analysis. In kind it is physicochemical, HH. A digest of the protocol: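 Stability measured in William's E medium with 10% fetal calf serum.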
Data set [12] has as its target T3, Endothelin-converting enzyme 1 (Homo sapiens, UniProt P42892).
T3 sequence (P42892 whole entry): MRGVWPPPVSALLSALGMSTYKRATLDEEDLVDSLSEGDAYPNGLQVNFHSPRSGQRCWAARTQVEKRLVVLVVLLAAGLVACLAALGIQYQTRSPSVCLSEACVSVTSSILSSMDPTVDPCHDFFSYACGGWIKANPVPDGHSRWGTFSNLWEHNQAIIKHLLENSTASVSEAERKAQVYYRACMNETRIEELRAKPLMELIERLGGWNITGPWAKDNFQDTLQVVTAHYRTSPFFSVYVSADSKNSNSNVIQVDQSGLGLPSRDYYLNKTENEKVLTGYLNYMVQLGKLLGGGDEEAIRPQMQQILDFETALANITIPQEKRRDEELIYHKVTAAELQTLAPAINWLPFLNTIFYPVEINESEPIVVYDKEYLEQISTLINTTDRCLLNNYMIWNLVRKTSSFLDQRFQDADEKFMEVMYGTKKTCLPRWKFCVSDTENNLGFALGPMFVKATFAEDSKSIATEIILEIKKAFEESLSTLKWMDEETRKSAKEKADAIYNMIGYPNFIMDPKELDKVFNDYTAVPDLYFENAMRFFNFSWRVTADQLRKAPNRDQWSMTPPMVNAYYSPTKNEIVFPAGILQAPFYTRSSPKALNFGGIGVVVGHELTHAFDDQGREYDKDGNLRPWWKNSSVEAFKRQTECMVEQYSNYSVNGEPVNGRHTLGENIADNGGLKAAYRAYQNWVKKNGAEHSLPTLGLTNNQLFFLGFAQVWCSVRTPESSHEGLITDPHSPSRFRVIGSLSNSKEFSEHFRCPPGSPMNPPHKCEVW
The data set is described as follows: Inhibition of human recombinant ECE1-mediated amyloid beta hydrolysis after 45 mins by fluorimetry assay.

A further data set addresses Collagenase 3 (Homo sapiens, UniProt P45452). Nature of the data set: Inhibition of human recombinant MMP13-mediated amyloid beta hydrolysis after 10 mins by fluorimetry assay.

Sequence of Neprilysin (P08473 whole entry): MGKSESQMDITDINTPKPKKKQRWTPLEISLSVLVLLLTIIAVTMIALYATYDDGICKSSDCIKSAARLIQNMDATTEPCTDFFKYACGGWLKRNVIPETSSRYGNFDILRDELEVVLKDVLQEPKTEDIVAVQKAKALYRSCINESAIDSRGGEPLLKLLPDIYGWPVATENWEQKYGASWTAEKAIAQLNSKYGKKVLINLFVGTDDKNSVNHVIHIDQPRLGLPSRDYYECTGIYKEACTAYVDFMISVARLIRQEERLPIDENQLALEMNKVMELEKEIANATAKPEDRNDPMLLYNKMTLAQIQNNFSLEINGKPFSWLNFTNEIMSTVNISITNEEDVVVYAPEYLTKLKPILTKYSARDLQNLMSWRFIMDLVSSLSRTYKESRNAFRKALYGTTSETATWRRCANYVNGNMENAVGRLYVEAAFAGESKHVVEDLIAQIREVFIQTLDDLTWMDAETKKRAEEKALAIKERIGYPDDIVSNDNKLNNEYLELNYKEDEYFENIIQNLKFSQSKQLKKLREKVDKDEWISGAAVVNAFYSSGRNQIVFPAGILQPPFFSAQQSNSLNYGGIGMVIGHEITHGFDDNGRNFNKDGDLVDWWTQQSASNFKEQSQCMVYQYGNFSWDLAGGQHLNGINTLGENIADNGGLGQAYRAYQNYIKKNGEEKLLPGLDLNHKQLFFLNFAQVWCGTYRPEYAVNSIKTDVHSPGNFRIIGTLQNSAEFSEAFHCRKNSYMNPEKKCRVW

Take `COC(=O)[C@H](Cc1c[nH]cn1)NC(=O)CN(CC(=O)O)Cc1ccccc1`: the inhibition result in data set [1] and in data set [2] was “Active” in each case. Moreover, the inhibition entry in [3] was “Dose-dependent effect”.
Usually IC50 stands for the concentration at which inhibition is half-maximal. As to `COC(=O)[C@H](Cc1ccccc1)NC(=O)CN(CC(=O)O)Cc1ccccc1`, the IC50 on Insulin-degrading enzyme was over 100 µM.
The solubility is the concentration that dissolves in the medium under given conditions. As a reminder, the half-life is the time in which the quantity being followed falls by half. A high value points to slow decline. As usually defined, the logD is lipophilicity at a set pH, counting ionised and neutral species. Higher therefore signals higher lipophilicity. Regarding `CNC(=O)[C@H](Cc1c[nH]cn1)NC(=O)CN(CCCc1ccccc1)CC(=O)O`, the concentration in solution in data set [4] (solubility) came to 68 µM (≈ 27.3 µg/mL). Moreover, the half-life at 10 µM is over 48 h in [5] and over 24 h in data set [11]. The IC50 (at Interstitial collagenase; in [8]; in data set [9]; at Neprilysin; in [10]; in data set [12]) was over 100 µM throughout. Further, at Collagenase 3, the IC50 is over 100 µM. This compound registered a half-life at 1 µM in data set [6] of over 0.667 h. In data set [7], the logD was -1.4.
`COC(=O)[C@H](Cc1c[nH]cn1)NC(=O)CN(CCCc1ccccc1)CC(=O)O`: the IC50 at Insulin-degrading enzyme came out at 0.6 µM.
In the case of `COC(=O)[C@H](Cc1c[nH]cn1)NC(=O)CN(CC(=O)O)C(=O)c1ccccc1`, the IC50 at Insulin-degrading enzyme is over 100 µM.
